As a reminder, the pIC50 is the IC50 on a negative log10 scale, so that one unit is a factor of ten. Low values mean a high IC50, high ones a low IC50.

pIC50: −log10 of the molar value.

The assay concerns the target Sodium/potassium-transporting ATPase. The experiment in a line: Inhibition of [3H]- ouabain binding to digitalis receptor. The assay is classed as protein-complex assay, Cavia porcellus. In a few lines: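 Radioligand binding to the digitalis receptor recognition site of heart muscle, read as displacement of [3H]ouabain.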
With `CC1O[C@@H](O[C@H]2CC[C@@]3(C)[C@H](CC[C@@H]4[C@@H]3CC[C@]3(C)[C@@H](CO)CC[C@]43O)C2)C[C@@H](O)[C@@H]1O` (stereo partly specified), the pIC50 was 6.21.

Regarding `CC1O[C@@H](O[C@H]2CC[C@@]3(C)[C@H](CC[C@@H]4[C@@H]3CC[C@]3(C)[C@@H](C[N+](=O)[O-])CC[C@]43O)C2)C[C@@H](O)[C@@H]1O` (stereo partly specified), the pIC50 was 7.06.

Compound `C[C@H]1O[C@H](O[C@H]2CC[C@@]3(C)[C@H](CC[C@@H]4[C@@H]3CC[C@]3(C)[C@@H](C(=O)CO)CC[C@]43O)C2)[C@H](O)[C@H](O)[C@H]1O` had a pIC50 of 5.97.

The compound `CC1O[C@@H](O[C@H]2CC[C@@]3(C)[C@H](CC[C@@H]4[C@@H]3CC[C@]3(C)[C@@H](CO)CC[C@]43O)C2)C(O)[C@@H](O)[C@H]1O` (stereo partly specified) had a pIC50 of 6.44.

Take `CC1O[C@@H](O[C@H]2CC[C@@]3(C)[C@H](CC[C@@H]4[C@@H]3CC[C@]3(C)[C@@H](C[N+](=O)[O-])CC[C@]43O)C2)C(O)[C@@H](O)[C@H]1O` (stereo partly specified): the pIC50 was 7.92.

For the compound `CC1O[C@@H](O[C@H]2CC[C@@]3(C)[C@H](CC[C@@H]4[C@@H]3CC[C@]3(C)[C@@H](C(=O)O)CC[C@]43O)C2)C[C@@H](O)[C@@H]1O` (stereo partly specified), the pIC50 is 4.44.

For the compound `COC(=O)[C@H]1CC[C@]2(O)[C@@H]3CC[C@@H]4C[C@@H](O[C@H]5C[C@@H](O)[C@H](O)C(C)O5)CC[C@]4(C)[C@H]3CC[C@]12C` (stereo partly specified), the pIC50 is 4.82.

`CC1O[C@@H](O[C@H]2CC[C@@]3(C)[C@H](CC[C@@H]4[C@@H]3CC[C@]3(C)[C@@H](CN)CC[C@]43O)C2)C(O)[C@@H](O)[C@H]1O` (stereo partly specified) had a pIC50 of 7.00.

`CC1O[C@@H](O[C@H]2CC[C@@]3(C)[C@H](CC[C@@H]4[C@@H]3CC[C@]3(C)[C@@H](CC[N+](=O)[O-])CC[C@]43O)C2)C(O)[C@@H](O)[C@H]1O` (stereo partly specified) had a pIC50 of 7.35.

`C[C@H]1O[C@@H](O[C@H]2CC[C@@]3(C)[C@H](CC[C@@H]4[C@@H]3CC[C@]3(C)[C@@H](CN)CC[C@]43O)C2)C[C@@H](O)[C@@H]1O`: the pIC50 is 6.57.

Take `C[C@H]1O[C@@H](O[C@H]2[C@@H](O)C[C@H](O[C@H]3[C@@H](O)C[C@H](O[C@H]4CC[C@@]5(C)[C@H](CC[C@@H]6[C@@H]5CC[C@]5(C)[C@@H](C7=CC(=O)OC7)CC[C@]65O)C4)O[C@@H]3C)O[C@@H]2C)C[C@H](O)[C@@H]1O` [DIGITOXIN]: the pIC50 is 8.10.

(Values after ChEMBL document CHEMBL1126931, “Synthesis of 20-hydroxy-, 20-amino-, and 20-nitro-14-hydroxy-21-nor-5 beta,14 beta-pregnane C-3 glycosides and related derivatives: structure-activity relationships of pregnanes that bind to the digitalis receptor” (J Med Chem, 1993).)
